Laboratory results taken from ChEMBL document CHEMBL4190404, “Synthesis and characterization of amino acid substituted sunitinib analogues for the treatment of AML” (Bioorg Med Chem Lett, 2018).

System: not listed separately
Test: Aqueous solubility in pH 7.4 phosphate buffer at 120 uM after 24 hrs by HPLC method
Format: physicochemical
Details: not given

Q: For COC(=O)CC[C@H](NC(=O)c1ccc2c(c1)/C(=C/c1[nH]c(C)c(C(=O)N[C@@H](CCC(=O)OC)C(=O)OC)c1C)C(=O)N2)C(=O)OC, which solubility at 24 h, 120 µM is on record?
A: < 5 µM

Q: With COC(=O)CC[C@H](NC(=O)c1ccc2c(c1)/C(=C/c1[nH]c(C)c(C(=O)N[C@@H](Cc3ccccc3)C(=O)OC)c1C)C(=O)N2)C(=O)OC as the compound, how does the solubility at 24 h, 120 µM read?
A: < 1 µM

Q: With COC(=O)[C@H](Cc1ccccc1)NC(=O)c1ccc2c(c1)/C(=C/c1[nH]c(C)c(C(=O)N[C@@H](Cc3ccccc3)C(=O)OC)c1C)C(=O)N2 as the compound, how does the solubility at 24 h, 120 µM read?
A: < 1 µM

Q: For COC(=O)c1ccc2c(c1)/C(=C/c1[nH]c(C)c(C(=O)N[C@@H](Cc3ccccc3)C(=O)OC)c1C)C(=O)N2, which solubility at 24 h, 120 µM is on record?
A: < 5 µM

Q: With COC(=O)CC[C@H](NC(=O)c1c(C)[nH]c(/C=C2\C(=O)Nc3ccc(C(=O)N[C@@H](Cc4ccccc4)C(=O)OC)cc32)c1C)C(=O)OC as the compound, how does the solubility at 24 h, 120 µM read?
A: < 1 µM

Q: With CCOC(=O)c1c(C)[nH]c(/C=C2\C(=O)Nc3ccc(C(=O)N[C@@H](CCC(=O)OC)C(=O)OC)cc32)c1C as the compound, how does the solubility at 24 h, 120 µM read?
A: < 1 µM

System: not listed separately
Test: Aqueous solubility in pH 5.5 phosphate buffer at 120 uM after 24 hrs by HPLC method
Format: physicochemical
Details: phosphate buffer, pH 5.5

Q: With COC(=O)CC[C@H](NC(=O)c1ccc2c(c1)/C(=C/c1[nH]c(C)c(C(=O)N[C@@H](CCC(=O)OC)C(=O)OC)c1C)C(=O)N2)C(=O)OC as the compound, how does the solubility at 24 h, 120 µM read?
A: < 5 µM

Q: For COC(=O)CC[C@H](NC(=O)c1ccc2c(c1)/C(=C/c1[nH]c(C)c(C(=O)N[C@@H](Cc3ccccc3)C(=O)OC)c1C)C(=O)N2)C(=O)OC, which solubility at 24 h, 120 µM is on record?
A: < 1 µM

Q: Which solubility at 24 h, 120 µM does the source give for COC(=O)[C@H](Cc1ccccc1)NC(=O)c1ccc2c(c1)/C(=C/c1[nH]c(C)c(C(=O)N[C@@H](Cc3ccccc3)C(=O)OC)c1C)C(=O)N2 here?
A: < 1 µM

Q: Which solubility at 24 h, 120 µM does the source give for COC(=O)c1ccc2c(c1)/C(=C/c1[nH]c(C)c(C(=O)N[C@@H](Cc3ccccc3)C(=O)OC)c1C)C(=O)N2 here?
A: < 1 µM

Q: Which solubility at 24 h, 120 µM does the source give for COC(=O)CC[C@H](NC(=O)c1c(C)[nH]c(/C=C2\C(=O)Nc3ccc(C(=O)N[C@@H](Cc4ccccc4)C(=O)OC)cc32)c1C)C(=O)OC here?
A: < 1 µM

Q: With CCOC(=O)c1c(C)[nH]c(/C=C2\C(=O)Nc3ccc(C(=O)N[C@@H](CCC(=O)OC)C(=O)OC)cc32)c1C as the compound, how does the solubility at 24 h, 120 µM read?
A: < 1 µM

System: Receptor-type tyrosine-protein kinase FLT3 (Homo sapiens), P36888 [UNDEFINED MUTATION]
Sequence (P36888 whole entry, looked up, change not shown): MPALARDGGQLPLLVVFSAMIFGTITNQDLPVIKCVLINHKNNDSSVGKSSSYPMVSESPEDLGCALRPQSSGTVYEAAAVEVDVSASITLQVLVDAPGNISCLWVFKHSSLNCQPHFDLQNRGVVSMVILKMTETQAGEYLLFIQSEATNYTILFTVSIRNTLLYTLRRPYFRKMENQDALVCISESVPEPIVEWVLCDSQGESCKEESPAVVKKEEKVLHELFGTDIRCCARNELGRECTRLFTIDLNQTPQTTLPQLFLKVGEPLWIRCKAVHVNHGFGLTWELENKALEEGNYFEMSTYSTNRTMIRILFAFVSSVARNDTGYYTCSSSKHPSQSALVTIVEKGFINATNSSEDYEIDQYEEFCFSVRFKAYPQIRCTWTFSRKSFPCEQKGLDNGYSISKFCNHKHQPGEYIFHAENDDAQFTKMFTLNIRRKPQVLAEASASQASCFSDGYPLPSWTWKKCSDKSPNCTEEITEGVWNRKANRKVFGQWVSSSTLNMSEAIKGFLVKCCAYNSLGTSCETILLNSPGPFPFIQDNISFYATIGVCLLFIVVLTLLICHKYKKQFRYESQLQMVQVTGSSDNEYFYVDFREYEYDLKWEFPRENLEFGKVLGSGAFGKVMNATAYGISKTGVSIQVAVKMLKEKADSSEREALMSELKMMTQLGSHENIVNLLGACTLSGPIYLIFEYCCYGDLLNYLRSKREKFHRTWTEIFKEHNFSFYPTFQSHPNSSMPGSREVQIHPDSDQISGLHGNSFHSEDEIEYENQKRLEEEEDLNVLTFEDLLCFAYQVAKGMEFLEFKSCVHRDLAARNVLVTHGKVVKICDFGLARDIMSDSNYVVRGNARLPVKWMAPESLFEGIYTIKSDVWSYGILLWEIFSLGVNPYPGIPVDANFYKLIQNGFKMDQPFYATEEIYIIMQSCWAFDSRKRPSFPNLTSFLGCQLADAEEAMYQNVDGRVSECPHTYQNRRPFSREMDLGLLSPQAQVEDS
Test: Inhibition of FLT3 ITD mutant (unknown origin) using TAMRA-Src- tide as substrate at 12.5 uM after 1 hr by fluorescence polarization assay relative to control
Details: not given
How it was run: (§1)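 FLT3-ITD kinase inhibition by fluorescence polarization IMAP assay; each compound tested at 12.5 and 1.25 μM; percent inhibition, average of two parallel measurements.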

Q: Which inhibition does the source give for COC(=O)CC[C@H](NC(=O)c1ccc2c(c1)/C(=C/c1[nH]c(C)c(C(=O)N[C@@H](CCC(=O)OC)C(=O)OC)c1C)C(=O)N2)C(=O)OC here?
A: 80.5%

Q: With COC(=O)CC[C@H](NC(=O)c1ccc2c(c1)/C(=C/c1[nH]c(C)c(C(=O)N[C@@H](Cc3ccccc3)C(=O)OC)c1C)C(=O)N2)C(=O)OC as the compound, how does the inhibition read?
A: 79.4%

Q: Which inhibition does the source give for COC(=O)[C@H](Cc1ccccc1)NC(=O)c1ccc2c(c1)/C(=C/c1[nH]c(C)c(C(=O)N[C@@H](Cc3ccccc3)C(=O)OC)c1C)C(=O)N2 here?
A: 92.3%

Q: With COC(=O)c1ccc2c(c1)/C(=C/c1[nH]c(C)c(C(=O)N[C@@H](Cc3ccccc3)C(=O)OC)c1C)C(=O)N2 as the compound, how does the inhibition read?
A: 79.3%

Q: For COC(=O)CC[C@H](NC(=O)c1c(C)[nH]c(/C=C2\C(=O)Nc3ccc(C(=O)N[C@@H](Cc4ccccc4)C(=O)OC)cc32)c1C)C(=O)OC, which inhibition is on record?
A: 91%

Q: Which inhibition does the source give for CCOC(=O)c1c(C)[nH]c(/C=C2\C(=O)Nc3ccc(C(=O)N[C@@H](CCC(=O)OC)C(=O)OC)cc32)c1C here?
A: 76.7%

System: Receptor-type tyrosine-protein kinase FLT3 (Homo sapiens), P36888 [UNDEFINED MUTATION]
Test: Inhibition of FLT3 ITD mutant (unknown origin) using TAMRA-Src- tide as substrate at 1.25 uM after 1 hr by fluorescence polarization assay relative to control
Details: not given
How it was run: as §1

Q: For COC(=O)CC[C@H](NC(=O)c1ccc2c(c1)/C(=C/c1[nH]c(C)c(C(=O)N[C@@H](CCC(=O)OC)C(=O)OC)c1C)C(=O)N2)C(=O)OC, which inhibition is on record?
A: 41.9%

Q: For COC(=O)CC[C@H](NC(=O)c1ccc2c(c1)/C(=C/c1[nH]c(C)c(C(=O)N[C@@H](Cc3ccccc3)C(=O)OC)c1C)C(=O)N2)C(=O)OC, which inhibition is on record?
A: 19.9%

Q: For COC(=O)[C@H](Cc1ccccc1)NC(=O)c1ccc2c(c1)/C(=C/c1[nH]c(C)c(C(=O)N[C@@H](Cc3ccccc3)C(=O)OC)c1C)C(=O)N2, which inhibition is on record?
A: 28.9%

Q: With COC(=O)c1ccc2c(c1)/C(=C/c1[nH]c(C)c(C(=O)N[C@@H](Cc3ccccc3)C(=O)OC)c1C)C(=O)N2 as the compound, how does the inhibition read?
A: 45.7%

Q: With COC(=O)CC[C@H](NC(=O)c1c(C)[nH]c(/C=C2\C(=O)Nc3ccc(C(=O)N[C@@H](Cc4ccccc4)C(=O)OC)cc32)c1C)C(=O)OC as the compound, how does the inhibition read?
A: 57.3%

Q: For CCOC(=O)c1c(C)[nH]c(/C=C2\C(=O)Nc3ccc(C(=O)N[C@@H](CCC(=O)OC)C(=O)OC)cc32)c1C, which inhibition is on record?
A: 30.2%

System: MV4-11
Test: Antiproliferative activity against human MV4-11 cells after 72 hrs by Celltiter-Glo luminescent cell viability assay
Format: functional, cell-based
Details: MV4-11, 72 h
How it was run: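 MV4-11 leukaemia cells, 72 h proliferation assay, luminescence read-out; IC50 determined from concentration–response.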

Q: With COC(=O)CC[C@H](NC(=O)c1ccc2c(c1)/C(=C/c1[nH]c(C)c(C(=O)N[C@@H](Cc3ccccc3)C(=O)OC)c1C)C(=O)N2)C(=O)OC as the compound, how does the IC50 read?
A: 17.7 µM

Q: Which IC50 does the source give for COC(=O)[C@H](Cc1ccccc1)NC(=O)c1ccc2c(c1)/C(=C/c1[nH]c(C)c(C(=O)N[C@@H](Cc3ccccc3)C(=O)OC)c1C)C(=O)N2 here?
A: 10.9 µM

Q: With COC(=O)c1ccc2c(c1)/C(=C/c1[nH]c(C)c(C(=O)N[C@@H](Cc3ccccc3)C(=O)OC)c1C)C(=O)N2 as the compound, how does the IC50 read?
A: 0.5 µM

Q: For COC(=O)CC[C@H](NC(=O)c1c(C)[nH]c(/C=C2\C(=O)Nc3ccc(C(=O)N[C@@H](Cc4ccccc4)C(=O)OC)cc32)c1C)C(=O)OC, which IC50 is on record?
A: 11.9 µM

System: not listed separately
Test: Lipophilicity, chromatographic hydrophobicity index of the compound at pH 7.4 by HPLC method
Format: physicochemical
Details: buffer
How it was run: (§2)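 RP-HPLC with buffer/acetonitrile gradient elution; CHI profile at starting pH 10.5, 7.4, 5.5 and 1.2; values given as average of the compound group.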

Q: Which CHI does the source give for COC(=O)CC[C@H](NC(=O)c1ccc2c(c1)/C(=C/c1[nH]c(C)c(C(=O)N[C@@H](CCC(=O)OC)C(=O)OC)c1C)C(=O)N2)C(=O)OC here?
A: 65

Q: Which CHI does the source give for COC(=O)CC[C@H](NC(=O)c1ccc2c(c1)/C(=C/c1[nH]c(C)c(C(=O)N[C@@H](Cc3ccccc3)C(=O)OC)c1C)C(=O)N2)C(=O)OC here?
A: 79

Q: For COC(=O)[C@H](Cc1ccccc1)NC(=O)c1ccc2c(c1)/C(=C/c1[nH]c(C)c(C(=O)N[C@@H](Cc3ccccc3)C(=O)OC)c1C)C(=O)N2, which CHI is on record?
A: 90

Q: With COC(=O)c1ccc2c(c1)/C(=C/c1[nH]c(C)c(C(=O)N[C@@H](Cc3ccccc3)C(=O)OC)c1C)C(=O)N2 as the compound, how does the CHI read?
A: 88

Q: For COC(=O)CC[C@H](NC(=O)c1c(C)[nH]c(/C=C2\C(=O)Nc3ccc(C(=O)N[C@@H](Cc4ccccc4)C(=O)OC)cc32)c1C)C(=O)OC, which CHI is on record?
A: 78

Q: For CCOC(=O)c1c(C)[nH]c(/C=C2\C(=O)Nc3ccc(C(=O)N[C@@H](CCC(=O)OC)C(=O)OC)cc32)c1C, which CHI is on record?
A: 84

System: not listed separately
Test: Lipophilicity, chromatographic hydrophobicity index of the compound at pH 5.5 by HPLC method
Format: physicochemical
Details: buffer
How it was run: as §2

Q: With COC(=O)CC[C@H](NC(=O)c1ccc2c(c1)/C(=C/c1[nH]c(C)c(C(=O)N[C@@H](CCC(=O)OC)C(=O)OC)c1C)C(=O)N2)C(=O)OC as the compound, how does the CHI read?
A: 65

Q: Which CHI does the source give for COC(=O)CC[C@H](NC(=O)c1ccc2c(c1)/C(=C/c1[nH]c(C)c(C(=O)N[C@@H](Cc3ccccc3)C(=O)OC)c1C)C(=O)N2)C(=O)OC here?
A: 79

Q: For COC(=O)[C@H](Cc1ccccc1)NC(=O)c1ccc2c(c1)/C(=C/c1[nH]c(C)c(C(=O)N[C@@H](Cc3ccccc3)C(=O)OC)c1C)C(=O)N2, which CHI is on record?
A: 91

Q: Which CHI does the source give for COC(=O)c1ccc2c(c1)/C(=C/c1[nH]c(C)c(C(=O)N[C@@H](Cc3ccccc3)C(=O)OC)c1C)C(=O)N2 here?
A: 89

Q: With COC(=O)CC[C@H](NC(=O)c1c(C)[nH]c(/C=C2\C(=O)Nc3ccc(C(=O)N[C@@H](Cc4ccccc4)C(=O)OC)cc32)c1C)C(=O)OC as the compound, how does the CHI read?
A: 79

Q: Which CHI does the source give for CCOC(=O)c1c(C)[nH]c(/C=C2\C(=O)Nc3ccc(C(=O)N[C@@H](CCC(=O)OC)C(=O)OC)cc32)c1C here?
A: 84

System: not listed separately
Test: Lipophilicity, chromatographic hydrophobicity index of the compound at pH 1.2 by HPLC method
Format: physicochemical
Details: buffer
How it was run: as §2

Q: With COC(=O)CC[C@H](NC(=O)c1ccc2c(c1)/C(=C/c1[nH]c(C)c(C(=O)N[C@@H](CCC(=O)OC)C(=O)OC)c1C)C(=O)N2)C(=O)OC as the compound, how does the CHI read?
A: 65

Q: Which CHI does the source give for COC(=O)CC[C@H](NC(=O)c1ccc2c(c1)/C(=C/c1[nH]c(C)c(C(=O)N[C@@H](Cc3ccccc3)C(=O)OC)c1C)C(=O)N2)C(=O)OC here?
A: 79

Q: For COC(=O)[C@H](Cc1ccccc1)NC(=O)c1ccc2c(c1)/C(=C/c1[nH]c(C)c(C(=O)N[C@@H](Cc3ccccc3)C(=O)OC)c1C)C(=O)N2, which CHI is on record?
A: 92

Q: With COC(=O)c1ccc2c(c1)/C(=C/c1[nH]c(C)c(C(=O)N[C@@H](Cc3ccccc3)C(=O)OC)c1C)C(=O)N2 as the compound, how does the CHI read?
A: 89

Q: For COC(=O)CC[C@H](NC(=O)c1c(C)[nH]c(/C=C2\C(=O)Nc3ccc(C(=O)N[C@@H](Cc4ccccc4)C(=O)OC)cc32)c1C)C(=O)OC, which CHI is on record?
A: 78

Q: With CCOC(=O)c1c(C)[nH]c(/C=C2\C(=O)Nc3ccc(C(=O)N[C@@H](CCC(=O)OC)C(=O)OC)cc32)c1C as the compound, how does the CHI read?
A: 84

System: not given
Details: buffer, pH 10.5

Q: For COC(=O)CC[C@H](NC(=O)c1ccc2c(c1)/C(=C/c1[nH]c(C)c(C(=O)N[C@@H](CCC(=O)OC)C(=O)OC)c1C)C(=O)N2)C(=O)OC, which CHI is on record?
A: 65

Q: With COC(=O)CC[C@H](NC(=O)c1ccc2c(c1)/C(=C/c1[nH]c(C)c(C(=O)N[C@@H](Cc3ccccc3)C(=O)OC)c1C)C(=O)N2)C(=O)OC as the compound, how does the CHI read?
A: 79

Q: With COC(=O)[C@H](Cc1ccccc1)NC(=O)c1ccc2c(c1)/C(=C/c1[nH]c(C)c(C(=O)N[C@@H](Cc3ccccc3)C(=O)OC)c1C)C(=O)N2 as the compound, how does the CHI read?
A: 91

Q: Which CHI does the source give for COC(=O)c1ccc2c(c1)/C(=C/c1[nH]c(C)c(C(=O)N[C@@H](Cc3ccccc3)C(=O)OC)c1C)C(=O)N2 here?
A: 89

Q: With COC(=O)CC[C@H](NC(=O)c1c(C)[nH]c(/C=C2\C(=O)Nc3ccc(C(=O)N[C@@H](Cc4ccccc4)C(=O)OC)cc32)c1C)C(=O)OC as the compound, how does the CHI read?
A: 77

Q: Which CHI does the source give for CCOC(=O)c1c(C)[nH]c(/C=C2\C(=O)Nc3ccc(C(=O)N[C@@H](CCC(=O)OC)C(=O)OC)cc32)c1C here?
A: 84
